One data set has as its target T1, GPR41 (Homo sapiens, UniProt O14843).
T1 sequence (O14843 1-346): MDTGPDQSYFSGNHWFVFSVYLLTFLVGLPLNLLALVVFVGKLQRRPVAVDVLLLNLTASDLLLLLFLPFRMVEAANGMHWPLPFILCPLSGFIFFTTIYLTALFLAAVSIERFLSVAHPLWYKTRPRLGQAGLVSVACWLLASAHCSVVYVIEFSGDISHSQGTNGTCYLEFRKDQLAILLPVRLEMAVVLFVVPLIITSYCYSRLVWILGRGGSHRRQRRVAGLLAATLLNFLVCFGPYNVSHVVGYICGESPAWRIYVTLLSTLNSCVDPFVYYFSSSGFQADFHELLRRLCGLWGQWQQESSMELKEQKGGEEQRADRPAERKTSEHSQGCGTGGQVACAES
Put plainly: cAMP assay in GPR41-expressing HEK293 cells. Type of data set: cell-based. (In general: cAMP levels reflect the balance of adenylyl cyclase and phosphodiesterase activity.)

The next data set addresses T2, GPR43 and β-arrestin 2 (Homo sapiens, UniProt O15552).
T2 sequence (O15552 1-330): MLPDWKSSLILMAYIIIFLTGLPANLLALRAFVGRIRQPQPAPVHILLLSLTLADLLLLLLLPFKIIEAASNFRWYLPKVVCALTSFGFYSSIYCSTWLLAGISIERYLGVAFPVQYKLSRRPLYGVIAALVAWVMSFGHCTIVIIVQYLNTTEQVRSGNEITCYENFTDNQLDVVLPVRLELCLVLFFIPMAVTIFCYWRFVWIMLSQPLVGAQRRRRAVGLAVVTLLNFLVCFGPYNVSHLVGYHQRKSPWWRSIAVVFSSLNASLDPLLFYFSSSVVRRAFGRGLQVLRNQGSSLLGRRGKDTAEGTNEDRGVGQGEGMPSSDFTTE
Kind of data set: Nano-Glo live cell assay of interaction between GPR43 and β-arrestin 2. Type of data set: cell-based. The conditions noted are these: for change of potency / slope in β-arrestin-2 NanoBiT assay on addition of acetate: co-treatment with fixed concentrations of acetate.

A further data set can be described thus: Solubility in DMSO. Type of data set: physicochemical. The conditions noted are these: at a concentration of 20 mM.
The subject of data set [1] is NF-κB activity induced by TNF-α in GPR43-expressing cells. Kind of data set: NF-κB luciferase reporter assay in HEK293-hGPR43 cells. Type of data set: cell-based, human. The gist of the method: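 For the NF-κB reporter readout, HEK293-hGPR43 cells were transfected with an NF-κB-RE luciferase reporter (pGL4.32), incubated 24 h at 37°C, 5% CO2, and plated overnight. Compound pretreatment lasted 20 min, then 10 ng/mL human TNF-α was added for 6 h at 37°C. Luminescence was read 15 min after adding One-Glo reagent. Duplicate or triplicate.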
(In general: A reporter such as luciferase makes a cellular process visible.)

Data set [2] addresses T3, human GPR43 (Homo sapiens, UniProt O15552).
T3 sequence (O15552 1-330): T2 sequence (O15552 1-330)
Put plainly: GloSensor cAMP assay in HEK293-hGPR43 cells. Type of data set: cell-based. The gist of the method: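 pGloSensor-22F was transfected into cumate-inducible HEK293-hGPR43 cells, which were re-plated 24 h later for 16 h. Cells were equilibrated 2 h at 20°C in CO2-independent medium with 2% GloSensor cAMP reagent, then pre-read. Compound was added for 5 min, then 1 μM forskolin for 15 min, followed by a luminescence post-read. Signal is post/pre-read, normalised to 0.2% DMSO. Single-point acetate/propionate 10 mM, other agonists 10 μM. Triplicate.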

The target in data set [3] is T3, human GPR43. Put plainly: Ca2+ flux assay in HEK293-hGPR43 cells. It is filed as cell-based. Put shortly: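 HEK293 cells with cumate-inducible human GPR43, kept in DMEM/10% FBS/GlutaMAX/Pen-Strep/2 μg/mL puromycin at 37°C, 5% CO2. Seeded overnight, then loaded 2 h with Calcium 6 dye plus 2.5 mM probenecid. Fluorescence read (ex 485/em 525 nm) every 2.1 s for 50 s. Cells serum-starved. Run in duplicate or triplicate; mean ± SEM.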
In general terms: Calcium flux is commonly read through the fluorescence of an indicator in the cells.

The test system of a further data set is DSS-induced colitis. Kind of data set: DSS-induced colitis mouse model. Type of data set: in vivo, mouse (female C57BL/6). The following applies: 30 mg/kg p.o. daily, 2% DSS. Put shortly:
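Female C57BL/6 mice, 5 weeks old, SPF, acclimated 1 week, given 2% DSS (36–50 kDa) in drinking water ad libitum, renewed every 3 days. Compound 30 mg/kg p.o. daily. Scored daily: weight loss 0–4, stool 0–3, hemoccult bleeding 0–3. DAI is their sum. Day 8: colon length measured. PFA-fixed paraffin swiss-rolls stained for MPO by IHC (ABC, hematoxylin). n=5 control, 10 others.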

Setting [4] is: Homo sapiens, 6 h, read-out: EC50 NF-κB.

The source of these data is paper PMC8724840 (Biomolecules & Therapeutics, 2021).

Read-outs that look alike come from different tables or passages of the source.

Usually EC50 stands for the concentration needed to bring the measured effect to its halfway point.

Turning to `Cc1nc(N2CCCC(C)C2)c2[nH]c(N)c(S(=O)(=O)c3ccccc3)c2n1` (stereo not shown) [Compound 110, 2-methyl-4-(3-methylpiperidin-1-yl)-7-(phenylsulfonyl)-5H-pyrrolo[3,2-d]pyrimidine-6-amine], the “cAMP level in GPR41-expressing cells” value at GPR41 (10 μM) is recorded as “no effects”. For the same molecule, on GPR43 and β-arrestin 2, the midpoint of the response, the EC50, lay at 1.61 µM; the “agonist type in the β-arrestin assay (maximum efficacy vs acetate and PAAT)” value was “partial agonists”; the “change of potency / slope in β-arrestin-2 NanoBiT assay on addition of acetate” value is “stiffer slopes”. Further, the “solubility in dimethyl sulfoxide (DMSO)” value in “Solubility in DMSO” is on record as “completely soluble”. Besides, in data set [1] (setting [4]), the EC50 stood at 3.41 µM. Also, the half-maximal effective concentration (EC50) in data set [1] (Homo sapiens, read-out: EC50 NF-κB luciferase reporter) turned out to be 3.4 µM. Besides, a half-maximal response on human GPR43 [2] (EC50) required 18.7 µM. Also, the “cAMP level in GPR43-expressing cells” value at human GPR43 [2] (10 μM) is reported as “significantly suppressed”. In addition, on human GPR43 [2] (HEK293-hGPR43), the “potency in the cAMP assay” value is “micromolar potency”. Also, at human GPR43 [3], the response was half-maximal at 2.41 µM (EC50). Besides, in the data set with DSS-induced colitis (day 8), the colon length result is reported as “significantly restored” and the “level of myeloperoxidase (MPO) staining in colon” value is reported as “reduced”. Further, in the data set with DSS-induced colitis (vs vehicle-treated mice), the “daily activity index (DAI)” value was “decrease” and the stool consistency score entry was “decrease”.

Take `CCC(=O)O` [propionate, reference compound]: at GPR41 (10 mM), the “cAMP level in GPR41-expressing cells” value is “decrease”. In addition, the “cAMP level in GPR43-expressing cells” value at human GPR43 [2] (10 mM) is recorded as “decrease”.

With `CC1=C(C(=O)Nc2cc(Cl)ccc2Cl)C(c2ccco2)C2=C(CCCC2=O)N1` (stereo not shown) [AR420626], the “cAMP level in GPR41-expressing cells” value at GPR41 (10 μM) is recorded as “exerted activity”.

Take `Cc1nc(N2C[C@@H](C)O[C@@H](C)C2)c2[nH]c(N)c(S(=O)(=O)c3ccccc3F)c2n1` [Compound 187, 4-[(2R,6S)-2,6-dimethylmorpholin-4-yl]-7-(2-fluorobenzenesulfonyl)-2-methyl-5H-pyrrolo[3,2-d]pyrimidin-6-amine]: on GPR41 (10 μM), the “cAMP level in GPR41-expressing cells” value is “no effects”. Also, the EC50 amounted to 0.018 µM at GPR43 and β-arrestin 2; 0.019 µM in data set [1] (setting [4]); 0.016 µM on human GPR43 [2]; 0.019 µM at human GPR43 [3]. In addition, the “agonist type in the β-arrestin assay (maximum efficacy vs acetate and PAAT)” value at GPR43 and β-arrestin 2 is given as “partial agonists”. Moreover, the “change of potency / slope in β-arrestin-2 NanoBiT assay on addition of acetate” value on GPR43 and β-arrestin 2 is given as “stiffer slopes”. Also, the “solubility in dimethyl sulfoxide (DMSO)” value in the data set “Solubility in DMSO” is on record as “completely soluble”. The “cAMP level in GPR43-expressing cells” value on human GPR43 [2] (10 μM) is “significantly suppressed”. Besides, the “potency and efficacy in the calcium assay” value on human GPR43 [3] (HEK293-hGPR43) is “highest potency and efficacy”. In the data set with DSS-induced colitis (day 8), the “level of myeloperoxidase (MPO) staining in colon” value was “reduced”.

As to `CC(=O)[O-].[Na+]` [Acetate, sodium acetate, reference compound], on GPR41 (10 mM), the “cAMP level in GPR41-expressing cells” value is “decrease”. The EC50 on GPR43 and β-arrestin 2 (read-out: EC50 β-Arrestin 2, GPR43-SmBit / LgBit-βarr2, 25 min) was 1440 µM; in data set [1] (read-out: EC50 NF-κB, 10 ng/mL TNF-α, 6 h), 77.4 µM; at human GPR43 [2] (read-out: EC50 cAMP, HEK293-hGPR43, forskolin 1 μM), 301 µM; at human GPR43 [2] (read-out: EC50 in the cAMP assay, HEK293-hGPR43), 300 µM; on human GPR43 [3] (read-out: EC50 Ca^2+, HEK293-hGPR43) it was 57.7 µM. In data set [1] (10 ng/mL TNF-α), the “efficacy of inhibition of NF-κB luciferase reporter activity” value is “half the efficacy”. Also, at human GPR43 [2] (10 mM), the “cAMP level in GPR43-expressing cells” value is “decrease”.
